In ChEMBL document CHEMBL4402547, “Synthesis and Pharmacological Characterization of Conformationally Restricted Retigabine Analogues as Novel Neuronal Kv7 Channel Activators” (J Med Chem, 2020):
Calls of active or inactive are those of the source. No cut-off for these calls is given here.

Columns and labels:
[1] = target: T1, Potassium voltage-gated channel subfamily KQT member 4 (Homo sapiens, UniProt P56696); experiment: Activation of human Kv7.4 expressed in CHO cells assessed as increase in channel current amplitude by whole cell patch clamp electrophysiology assay; assay type: cell-based
T1 sequence (P56696 whole entry): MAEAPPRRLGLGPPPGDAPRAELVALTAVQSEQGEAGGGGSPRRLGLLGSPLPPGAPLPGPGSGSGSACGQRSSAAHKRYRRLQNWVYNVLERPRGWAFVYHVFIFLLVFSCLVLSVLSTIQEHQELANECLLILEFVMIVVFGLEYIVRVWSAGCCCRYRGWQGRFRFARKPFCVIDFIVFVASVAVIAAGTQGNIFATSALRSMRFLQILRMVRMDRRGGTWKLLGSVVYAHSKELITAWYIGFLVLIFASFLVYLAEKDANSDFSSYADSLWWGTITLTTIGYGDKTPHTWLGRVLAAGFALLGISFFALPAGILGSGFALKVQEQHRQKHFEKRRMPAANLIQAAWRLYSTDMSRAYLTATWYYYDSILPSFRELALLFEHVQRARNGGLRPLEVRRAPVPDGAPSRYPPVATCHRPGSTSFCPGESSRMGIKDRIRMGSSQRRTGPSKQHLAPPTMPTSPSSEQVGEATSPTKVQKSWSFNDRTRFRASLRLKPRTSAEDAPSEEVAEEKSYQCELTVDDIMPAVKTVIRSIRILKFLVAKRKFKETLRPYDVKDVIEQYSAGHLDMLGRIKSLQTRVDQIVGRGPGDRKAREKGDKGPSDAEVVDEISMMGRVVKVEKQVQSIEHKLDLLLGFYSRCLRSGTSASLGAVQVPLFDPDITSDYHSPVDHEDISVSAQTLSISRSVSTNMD

[2] = target: Voltage-gated potassium channel, KQT; KCNQ2(Kv7.2)/KCNQ3(Kv7.3) (Homo sapiens) (UniProt O43526+O43525); experiment: Activation of human Kv7.2/Kv7.3 expressed in CHO cells assessed as increase in channel current amplitude by whole cell patch clamp electrophysiology assay; assay type: cell-based
Procedure, shortened: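 Human Kv7.2 plus Kv7.3 cDNAs co-transfected into CHO cells; whole-cell patch clamp at 20–22°C, extracellular solution pH 7.4. Drug applied at 0.01–10 μM to test concentration-dependent current increase.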

[3] = target: T2, Potassium voltage-gated channel subfamily KQT member 3 (Homo sapiens, UniProt O43525); experiment: Activation of human Kv7.3 expressed in CHO cells assessed as increase in channel current amplitude by whole cell patch clamp electrophysiology assay; assay type: cell-based
T2 sequence (O43525 whole entry): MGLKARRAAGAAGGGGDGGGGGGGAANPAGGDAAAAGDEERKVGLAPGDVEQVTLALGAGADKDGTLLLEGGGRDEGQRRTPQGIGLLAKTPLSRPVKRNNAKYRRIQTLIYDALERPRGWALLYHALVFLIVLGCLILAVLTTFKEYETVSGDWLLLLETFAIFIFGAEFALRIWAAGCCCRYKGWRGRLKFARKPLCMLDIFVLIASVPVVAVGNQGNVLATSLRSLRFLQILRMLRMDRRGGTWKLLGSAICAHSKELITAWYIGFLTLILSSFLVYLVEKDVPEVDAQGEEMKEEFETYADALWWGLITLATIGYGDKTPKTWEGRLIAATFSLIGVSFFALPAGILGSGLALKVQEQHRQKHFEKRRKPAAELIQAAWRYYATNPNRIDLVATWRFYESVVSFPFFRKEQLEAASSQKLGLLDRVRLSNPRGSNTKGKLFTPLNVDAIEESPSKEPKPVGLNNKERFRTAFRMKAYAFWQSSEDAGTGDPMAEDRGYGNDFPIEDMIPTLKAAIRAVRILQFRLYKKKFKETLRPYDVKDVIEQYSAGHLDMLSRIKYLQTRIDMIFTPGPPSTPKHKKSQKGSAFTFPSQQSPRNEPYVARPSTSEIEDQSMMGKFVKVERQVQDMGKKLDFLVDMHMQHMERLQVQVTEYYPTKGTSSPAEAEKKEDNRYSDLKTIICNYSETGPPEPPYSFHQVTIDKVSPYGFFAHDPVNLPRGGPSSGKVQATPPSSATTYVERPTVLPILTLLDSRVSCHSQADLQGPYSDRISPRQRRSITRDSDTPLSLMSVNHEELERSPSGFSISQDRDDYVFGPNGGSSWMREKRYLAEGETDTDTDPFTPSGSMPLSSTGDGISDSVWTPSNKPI

[4] = Lipophilicity, log P of the compound; assay type: physicochemical; settings: octanol/water
[5] = target: T3, Potassium voltage-gated channel subfamily KQT member 2 (Homo sapiens, UniProt O43526); experiment: Activation of human Kv7.2 expressed in CHO cells assessed as maximal steady-state increase in current amplitude at 10 uM measured after 200 secs at holding potential of -40 mV by whole cell patch clamp electrophysiology assay; assay type: cell-based
T3 sequence (O43526 whole entry): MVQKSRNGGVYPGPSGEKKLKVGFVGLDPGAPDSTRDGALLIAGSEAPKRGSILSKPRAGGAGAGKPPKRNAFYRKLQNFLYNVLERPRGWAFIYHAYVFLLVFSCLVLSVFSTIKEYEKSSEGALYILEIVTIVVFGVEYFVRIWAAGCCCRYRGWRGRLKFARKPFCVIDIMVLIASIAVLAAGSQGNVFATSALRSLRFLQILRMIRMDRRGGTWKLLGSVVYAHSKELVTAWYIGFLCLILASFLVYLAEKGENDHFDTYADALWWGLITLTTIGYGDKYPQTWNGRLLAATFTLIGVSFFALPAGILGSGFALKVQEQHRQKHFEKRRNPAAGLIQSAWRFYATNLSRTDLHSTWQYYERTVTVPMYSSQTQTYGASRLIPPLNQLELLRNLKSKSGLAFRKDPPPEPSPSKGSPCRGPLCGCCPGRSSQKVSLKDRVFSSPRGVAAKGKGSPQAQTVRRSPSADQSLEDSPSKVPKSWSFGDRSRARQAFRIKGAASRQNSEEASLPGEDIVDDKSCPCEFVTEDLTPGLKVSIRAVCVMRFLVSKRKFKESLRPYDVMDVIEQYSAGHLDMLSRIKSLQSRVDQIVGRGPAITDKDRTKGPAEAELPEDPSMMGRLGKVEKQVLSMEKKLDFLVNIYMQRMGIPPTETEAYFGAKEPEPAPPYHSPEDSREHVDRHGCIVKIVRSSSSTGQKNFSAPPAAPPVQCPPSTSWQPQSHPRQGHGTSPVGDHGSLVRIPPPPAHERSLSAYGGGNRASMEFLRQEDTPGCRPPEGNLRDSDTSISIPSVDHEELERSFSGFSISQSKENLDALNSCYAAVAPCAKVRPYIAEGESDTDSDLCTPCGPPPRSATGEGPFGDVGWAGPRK

NAT (phase 2 metabolism) = experiment: Drug metabolism in human liver S9 fractions assessed as assessed as NAT-mediated phase 2 metabolism at 1 mM preincubated for 5 mins followed by NADPH addition and measured after 60 mins by RP-UHPLC-DAD analysis relative to control; assay type: ADME, subcellular; settings: read-out: Drug metabolism
Procedure, shortened: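 Compound (2 μL of 1 mM stock) in 100 mM phosphate buffer pH 7.4 with pooled human liver S9, preincubated 5 min, then NADPH added, 37°C for 60 min. For UGT: 5 mM UDPGA, alamethicin, 1 mM MgCl added; for NAT: 2 mM DTT, sulfamethazine, 4.5 mM acetyl DL-carnitine, 0.1 U/mL carnitine acetyltransferase. Stopped with ice-cold methanol; RP-UHPLC-DAD; % turnover = 100 − (60 min/0 min concentration × 100).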

[6] = target: T3, Potassium voltage-gated channel subfamily KQT member 2; experiment: Activation of human Kv7.2 expressed in CHO cells assessed as current amplitude at 10 uM measured after 200 secs upon drug wash-out at holding potential of -40 mV by whole cell patch clamp electrophysiology assay; assay type: cell-based
[7] = target: T3, Potassium voltage-gated channel subfamily KQT member 2; experiment: Activation of human Kv7.2 expressed in CHO cells assessed as half-activation voltage at 0.03 uM in constant voltage pulse by whole cell patch clamp electrophysiology assay (reference value: -38.2 +/- 2 mV); assay type: cell-based
Procedure, shortened: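 Transiently transfected CHO cells (human Kv7.2 cDNA in pcDNA3.1, EGFP marker), recorded 24 h post-transfection by whole-cell patch clamp at 20–22°C; extracellular solution in mM 138 NaCl, 2 CaCl₂, 5.4 KCl, 1 MgCl₂, 10 glucose, 10 HEPES, pH 7.4. Constant voltage pulses before and after 0.03 μM compound; conductance/voltage curves fitted to double Boltzmann for V1/2 and maximal conductance.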

[8] = Half life in human; assay type: ADME
[9] = Photostability of compound in pH 7.4 buffer assessed as retention time of metabolite incubated for 6 hrs under visible light irradiation by HPLC/MS analysis
[10] = Photostability of compound in pH 7.4 buffer assessed as formation of 4-fluorobenzaldehyde incubated for 6 hrs under visible light irradiation by HPLC analysis
[11] = target: T3, Potassium voltage-gated channel subfamily KQT member 2; experiment: Potency index, ratio of EC50 for RET to EC50 for test compound for activation of human Kv7.2 expressed in CHO cells; assay type: cell-based

Structure (SMILES) | EC50 [1] | Activity [2] | EC50 [3] | logP [4] | Activity [5] | metabolised at 1 h, 1000 µM (NAT (phase 2 metabolism)) | Activity [6] | V1/2 [7] | half-life [8] | Retention time [9] | Drug metabolism [10] | Ratio EC50 [11]
CC(C)(C)CC(=O)Nc1ccc2c(ccn2Cc2ccc(C(F)(F)F)cc2)c1 | 80 nM | Dose-dependent effect | 920 nM | 5.58 | Active | 12.7% | inactive | – | – | – | – | –
CCOC(=O)Nc1ccc(NCc2ccc(F)cc2)cc1N [EZOGABINE] | – | – | – | – | – | 3.41% | – | -24.4 mV | 360 to 480 min | 5.98 min | Metabolite detected | –
CCCCCCC(=O)Nc1ccc2c(ccn2Cc2ccc(C(F)(F)F)cc2)c1 | – | Dose-dependent effect | – | 6.83 | Active | – | inactive | -38.2 mV | – | – | – | 12
